Bioassay records deposited in PubChem BioAssay by Sanford-Burnham Center for Chemical Genomics.
tim10-1 inh – growth inhibitors of tim10-1 mutant yeast, primary screen, luminescence, uHTS; S. cerevisiae tim10-1 ts strain growth, BacTiter-Glo, 24 h; inhibition, % at 20 µM; actives 2.2% (n = 330,000); AID 463190, 2010;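 active means inhibition of at least 40%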;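 further: mutant grown at 25 °C; 0% = DMSO wells with yeast and 100% = wells holding no yeast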
XBP1 UPR activ – activators of adaptive XBP1 UPR arm, primary screen, cell-based, CHO-XBP1 luciferase reporter, luminescence, uHTS; IRE1-XBP1 UPR activation; percent of tunicamycin response, DMSO as zero; activation, % at 20 µM; actives 0.33% (n = 330,000);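 active means versus positive control, 20 µM dose yields 30% or more activation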;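 further: 100% = tunicamycin at 10 µg/mL and 0% = DMSO only wells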
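Material: IRE1-XBP1 luciferase reporter CHO line / Quantity: one thousand reporter cells per well / Buffer or medium: F12 with 10% serum / Compound: 20 µM single concentration, DMSO 1% / Times: 6 h treatment, 37 °C / Detection: Steady-Glo luciferase glow luminescence, 10 min after reagent addition / Benchmarks: tunicamycin high, DMSO low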
tim23-1 inh – growth inhibitors of tim23-1 mutant yeast, primary screen, luminescence, uHTS; actives 1.3% (n = 330,000); inhibition, % at 20 µM; S. cerevisiae tim23-1 growth, BacTiter-Glo luminescence, 24 h;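 active means growth inhibition of the mutant yeast at or above 50%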;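 further: temperature-sensitive mutant grown at 25 °C; plate controls were DMSO-treated mutant yeast for no effect and medium wells lacking yeast for full effect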
TIM10 inh – growth inhibitors of isogenic TIM10 control yeast, primary screen, counter-screen for tim10-1 yeast inhibitor project, luminescence, uHTS. S. cerevisiae TIM10 strain growth, BacTiter-Glo luminescence, 24 h. inhibition, % at 10 µM. actives 1.4% (n = 330,000). AID 463195, 2010;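 active means inhibition of 40% or more at the single tested concentration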;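 further: wild-type TIM10 isogenic control strain grown at permissive 25 °C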
CHOP UPR activ – activators of apoptotic CHOP UPR arm, primary screen, cell-based, CHO-CHOP luciferase reporter, luminescence, uHTS. actives 0.34% (n = 330,000). activation, % at 10 µM. UPR activation; percent of tunicamycin response over DMSO baseline;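 active means at 10 µM dose, activation of 40% or more, normalized to positive control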;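 further: 100% = tunicamycin at 10 µg/mL and 0% = DMSO alone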
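System: CHO-CHOP luciferase reporter cell line | Buffer or medium: F12 medium containing 10% fetal bovine serum | Doses: One dose, 10 µM in 0.5% DMSO | Times: 6 h compound exposure at 37 °C after overnight seeding | Signal: Luciferase luminescence | Read-out: % activation vs tunicamycin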
tim10-1 confirm – growth inhibitors of tim10-1 mutant yeast, confirmation, single concentration, luminescence, S. cerevisiae. shares compounds with tim10-1 inh. S. cerevisiae tim10-1 ts strain growth, BacTiter-Glo, 24 h. inhibition, % at 20 µM. actives 56% (n = 7,400). AID 463213, 2010;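 active means inhibition of yeast growth at or above a set limit in either of two repeat tests at 20 µM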;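 further: tim10-1 mutant grown at permissive 25 °C to find synthetic lethal compounds; 0% = DMSO yeast wells and 100% = medium wells without yeast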
tim10 confirm – growth inhibitors of wild-type TIM10 yeast, confirmation, counter-screen for tim10-1 synthetic lethality project, single concentration, luminescence, S. cerevisiae; shares compounds with TIM10 inh; actives 63% (n = 4,600); inhibition, % at 10 µM; S. cerevisiae tim10 strain growth, BacTiter-Glo luminescence, 24 h;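 active means inhibition of yeast growth at or above a set limit in either of two replicates at 10 µM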;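 further: this counterscreen used the strain with wild-type TIM10; 0% = yeast with DMSO and 100% = medium wells lacking yeast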
Active calls of the source: *; . = no result given. Rows were chosen to be rich in hits. Some 3.9% of all compounds tested hit in one or more screens of this group.

SMILES | tim10-1 inh | XBP1 UPR activ | tim23-1 inh | TIM10 inh | CHOP UPR activ | tim10-1 confirm | tim10 confirm
Oc1ccc(/C=N/Nc2ccc(C(F)(F)F)cn2)cc1 | 44* | 5 | 34 | 48* | 4 | 28 | 30
Oc1ccc(C2Nc3cccc4cccc(c34)N2)c(O)c1 | 42* | 5 | 29 | 41* | -1 | 44* | 38*
O=C(Cc1ccc(Br)c2ccccc12)N/N=C/c1ccccn1 | 41* | 0 | 7 | 40* | -2 | 21 | 32*
O=C1C=C(Nc2ccccc2)c2ccccc2C1=O | 24 | 6 | 16 | 21 | 35 | . | .
CC1C(=O)C(C)(C)C(=O)OC1c1ccccc1 (stereo not drawn) | 1 | -4 | 11 | 13 | 1 | . | .
Cc1nonc1OCCNCc1c(C(=O)N2CCCCCCC2)nc2ccc(Cl)cn12 | 26 | -2 | 10 | 13 | -3 | . | .
Cc1cccc(C)c1NC(=O)c1ccc([N+](=O)[O-])s1 | 66* | -1 | -83 | 59* | 0 | 54* | 53*
Cc1ccc(OCC(=O)OCC(=O)N2c3ccccc3CC2C)cc1C (stereo not drawn) | -23 | -2 | 15 | -2 | 1 | . | .
CCN(CC)S(=O)(=O)c1ccc(N2CCCC2)c(NC(=O)C2=NN(c3ccccc3)C(=O)CC2)c1 | 21 | 0 | 23 | 8 | 1 | . | .
Cc1nn(-c2ccc(Cl)c(Cl)c2)c(=O)c2ccccc12 | 14 | 0 | 5 | 9 | 10 | . | .
CN1CCN(C(=S)NC(=O)/C=C/c2cccs2)CC1 | 8 | -2 | 13 | -18 | 1 | . | .
COc1ccc(C(=O)n2nnc3ccccc32)cc1Br | 52* | -4 | 40 | 40* | -1 | 22 | 0
CCCC1CC(C(=O)NC(C(C)Cl)C2OC(SC)C(O)C(O)C2O)N(C)C1 (stereo not drawn) | -6 | -4 | 3 | -9 | 0 | . | .
CCOC(=O)N1CCN(C(=S)NC(=O)c2cc(Br)ccc2Cl)CC1 | 25 | -1 | 23 | 19 | 0 | . | .
c1ccc(-c2nnc(-c3ccccn3)nc2NC2CCCCC2)cc1 | 47* | 4 | 17 | 67* | 13 | 36* | 63*
CC(C)(C)NC(=O)C(c1ccccn1)N(C(=O)c1csnn1)C1CCCC1 (stereo not drawn) | 13 | -3 | 6 | 3 | 0 | . | .
CC(C)c1ccccc1NC(=S)NN(Cc1ccccc1)c1ccccc1 | 46* | -3 | 34 | 52* | -1 | 32* | 29*
CC1CCC(NC(=O)CCNC(=O)c2ccc(Br)cc2)CC1 (stereo not drawn) | 10 | 0 | 4 | -6 | 4 | . | .
O=C(c1ccco1)N1CCN(C(=O)c2cc3sccc3n2Cc2ccccc2)CC1 | 42* | -3 | 47 | 43* | 3 | 43* | 34*
Cc1nn(-c2ccccc2)c2c1C1(C(=O)N(C)c3ccccc31)C(C#N)=C(N)O2 (stereo not drawn) | 67* | -2 | 39 | 41* | -3 | 54* | 30
Cc1ccc(S(=O)(=O)N(C)C)cc1NC(=O)CN1C(=O)NC2(CCCCCCC2)C1=O | 0 | -1 | 7 | 6 | -1 | . | .
Cc1ccccc1NC(=S)c1ccc2ccccc2n1 | 43* | -5 | 44 | 40* | 2 | 20 | 37*
CC(C)c1ccc(S(=O)(=O)c2ccc(NN)cc2)cc1 | 44* | -3 | 46 | 42* | -1 | 34* | 31*
O=C(CCCCl)NC(=S)Nc1cc(C(F)(F)F)ccc1N1CCOCC1 | 53* | 1 | 48 | 57* | 0 | 48* | 50*
Fc1cccc(NC(=S)NCCc2ccccc2)c1 | 37 | 13 | 37 | 23 | 3 | . | .
CCCCCC(=O)NC(=S)Nc1ccc(Cl)cn1 | 47* | 4 | 40 | 44* | 1 | 28* | 6
